Results gathered from unrelated publications.
Medium: plasma
Route: intravenous

| SMILES | host | dose | setting | Vd [L/kg] |
| --- | --- | --- | --- | --- |
| Cc1cc(S(=O)(=O)N[C@]2(C)C[C@@H](N3CCN(CC4CCN(c5ccc6c(c5F)n(C)c(=O)n6C5CCC(=O)NC5=O)CC4)CC3)C2)ccc1Nc1ncc(C(F)(F)F)c(N2CCC[C@](C)(O)C2)n1 (stereo partly drawn) | rat | 2 mg/kg |  | 7 |
| Cn1c(=O)c2[nH]cnc2n(C)c1=O | male Sprague-Dawley rat | 11.25 mg/kg |  | 2.39 |
| NCCOCC(=O)N1CCC[C@H](C(=O)NCc2nc(-c3ccc(C(F)(F)F)cc3)cs2)C1 | male Sprague-Dawley rat | 1 mg/kg |  | 3.2 |
| Cc1cc(S(=O)(=O)N[C@H]2CC[C@H](N3CCN(CC4CCN(c5cccc6c5n(C)c(=O)n6C5CCC(=O)NC5=O)CC4)CC3)CC2)ccc1Nc1ncc(C(F)(F)F)c(N2CCC[C@](C)(O)C2)n1 (stereo partly drawn) | rat | 2 mg/kg |  | 10 |
| COc1ccc(-c2coc3cc(O)cc(O)c3c2=O)cc1 | rat | 2 mg/kg |  | 0.81 |
| Cc1nc(Nc2ncc(C(=O)Nc3c(C)cccc3Cl)s2)cc(N2CC[C@H](O)C2)n1 | male Sprague-Dawley rat | 1 mg/kg | single dose | 0.9 |
| COCC(=O)N1CCC[C@H](C(=O)NCc2nc(-c3ccccc3)cs2)C1 | male Sprague-Dawley rat | 1 mg/kg |  | 0.18 |
| [2H]c1cc(C)c(NC(=O)c2cnc(Nc3cc(N4CCC(O)CC4)nc(C)n3)s2)c(Cl)c1 | male Sprague-Dawley rat | 1 mg/kg |  | 4.8 |
| C[C@H]1CN(c2ccc(C3CCC(=O)NC3=O)cc2F)CCN1CC12CCC(NS(=O)(=O)c3ccc(Nc4ncc(C(F)(F)F)c(N5CCC[C@](C)(O)C5)n4)c(F)c3)(CC1)CO2 (stereo partly drawn) | rat | 2 mg/kg |  | 4 |
| CC(C)(N)COCC(=O)N1CCC[C@H](C(=O)NCc2nc(-c3ccc(C(F)(F)F)cc3)cs2)C1 | male Sprague-Dawley rat | 1 mg/kg |  | 4.3 |
| COc1ccc(N(Cc2csc(-c3ccccc3)n2)C(=O)CCCCCC(=O)NO)cc1 | female Sprague-Dawley rat | 5 mg/kg |  | 441 |
| Cc1nc(Nc2ncc(C(=O)Nc3c(C)cccc3Cl)s2)cc(N2CC[C@H](N)C2)n1 | male Sprague-Dawley rat | 1 mg/kg |  | 16.4 |
| C[C@]1(O)CCCN(c2nc(Nc3ccc(S(=O)(=O)N[C@H]4CC[C@H](CN5CCN(c6ccc(C7CCC(=O)NC7=O)cc6F)CC5)CC4)cc3F)ncc2C(F)(F)F)C1 (stereo partly drawn) | rat | 2 mg/kg |  | 4 |
| Cc1nc(Nc2ncc(C(=O)Nc3c(C)cccc3Cl)s2)cc(N2CCN(CCO)CC2)n1 | male Sprague-Dawley rat | 1 mg/kg |  | 2.8 |
| Cc1cc(S(=O)(=O)N[C@H]2CC[C@H](CN3CCN(c4ccc(C5CCC(=O)NC5=O)c(Cl)c4)CC3)CC2)ccc1Nc1ncc(C(F)(F)F)c(N2CCC[C@](C)(O)C2)n1 (stereo partly drawn) | rat | 2 mg/kg |  | 3 |
